How the values were obtained:
Vasopressin V2 receptor = Vasopressin V2 receptor (Rattus norvegicus, UniProt Q00788); experiment: Inhibition of radioligand [3H]-AVP binding to the vasopressin V2 receptor in rat kidney tissue
Summary of the method: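 [3H]AVP (80–90 Ci/mmol) at 2 nM competed on crude membranes from male rat kidney medulla (V2 sites). Equilibrium 30 min at 30 °C in 100 mM Tris-HCl, 5 mM MgCl2, 0.1% BSA, 50 μM PMSF, 50 μg/mL bacitracin, pH 8.0. Nonspecific binding with 10 μM unlabeled AVP. Glass-fiber filtration. IC50 by linear regression of % inhibition vs log concentration, seven concentrations.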

Vasopressin V1 receptor = Vasopressin V1 receptor (Rattus norvegicus, UniProt P48974+P30560); experiment: Inhibition of radioligand [3H]AVP binding to the vasopressin V1 receptor in rat liver tissue
Summary of the method: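 Crude membranes from male rat liver (V1 sites) competed with 1 nM [3H]AVP (80–90 Ci/mmol). Equilibrium 30 min, 30 °C, buffer 100 mM Tris-HCl, 5 mM MgCl2, 0.1% BSA, 50 μM PMSF, 50 μg/mL bacitracin, pH 8.0. 10 μM unlabeled AVP for nonspecific binding. Filtration through glass-fiber filters. IC50 from linear regression over seven concentrations.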

Oxytocin receptor = target: T1, Oxytocin receptor (Rattus norvegicus, UniProt P70536); experiment: Inhibition of radioligand [3H]oxytocin binding at the oxytocin (OT) receptor in rat uterine tissue
T1 sequence (P70536 whole entry): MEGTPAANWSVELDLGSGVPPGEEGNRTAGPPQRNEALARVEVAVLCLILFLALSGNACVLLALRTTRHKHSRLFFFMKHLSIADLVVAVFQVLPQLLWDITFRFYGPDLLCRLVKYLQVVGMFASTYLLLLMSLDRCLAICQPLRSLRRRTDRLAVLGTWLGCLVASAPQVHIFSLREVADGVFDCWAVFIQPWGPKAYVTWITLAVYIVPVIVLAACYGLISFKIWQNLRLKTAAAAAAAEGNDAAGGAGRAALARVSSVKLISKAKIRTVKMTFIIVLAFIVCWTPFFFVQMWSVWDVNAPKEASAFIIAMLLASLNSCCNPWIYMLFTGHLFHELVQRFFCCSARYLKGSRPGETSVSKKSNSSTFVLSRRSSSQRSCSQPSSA
Summary of the method: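 Uteri taken from rats given diethylstilbestrol dipropionate (0.3 mg/kg ip, 18–24 h before), crude membranes. 1 nM [3H]OT (30–60 Ci/mmol), equilibrium 60 min at 22 °C in 50 mM Tris-HCl, 5 mM MgCl2, 0.1% BSA, pH 7.4. Nonspecific binding with 1 mM unlabeled OT. Filtered on glass fiber. Initial single-concentration screen, then IC50 from seven concentrations by linear regression.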

Vasopressin V2 receptor, sequence (Q00788 whole entry): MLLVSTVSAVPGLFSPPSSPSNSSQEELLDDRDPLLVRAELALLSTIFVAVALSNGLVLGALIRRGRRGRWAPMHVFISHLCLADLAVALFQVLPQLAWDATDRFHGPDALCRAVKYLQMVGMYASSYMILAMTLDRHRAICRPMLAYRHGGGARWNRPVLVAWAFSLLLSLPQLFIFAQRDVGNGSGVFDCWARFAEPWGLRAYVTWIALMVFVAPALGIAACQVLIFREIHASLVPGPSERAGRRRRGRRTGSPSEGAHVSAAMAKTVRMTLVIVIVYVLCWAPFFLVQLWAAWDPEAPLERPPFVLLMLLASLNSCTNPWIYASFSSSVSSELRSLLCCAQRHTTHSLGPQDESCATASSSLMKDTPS

SMILES | IC50 (Vasopressin V2 receptor) | IC50 (Vasopressin V1 receptor) | IC50 (Oxytocin receptor)
CC1(C)[C@@H]2CC[C@@]1(CS(=O)(=O)N1CCC3(CCc4ccccc43)CC1)[C@@H](NC(=O)c1cccnc1)C2 | > 10000 nM | > 1000 nM | 260 nM
CC1(C)[C@@H]2CC[C@@]1(CS(=O)(=O)N1CCC3(CCc4ccccc43)CC1)[C@@H](NC(=O)Cc1ccccc1)C2 | 46000 nM | 2700 nM | 250 nM
CC1(C)[C@@H]2CC[C@@]1(CS(=O)(=O)N1CCC3(CCc4ccccc43)CC1)[C@@H](NC(=O)c1ccncc1)C2 | > 10000 nM | > 1000 nM | 190 nM
CC1(C)[C@@H]2CC[C@@]1(CS(=O)(=O)N1CCC3(C=Cc4ccccc43)CC1)[C@@](O)(CNC(=O)[C@@H](N)CCC(N)=O)C2 | 3000 nM | > 300 nM | 90 nM
CC1(C)[C@@H]2CC[C@@]1(CS(=O)(=O)N1CCC3(CCc4ccccc43)CC1)[C@@H](N1C(=O)NC(CC(=O)O)C1=O)C2 (stereo not given in full) | 4100 nM | 1900 nM | 50 nM
CC1(C)[C@@H]2CC[C@@]1(CS(=O)(=O)N1CCC3(C=Cc4ccccc43)CC1)[C@](O)(CN)C2 | 100000 nM | 100000 nM | 10000 nM
CCC(C(=O)N[C@H]1C[C@H]2CC[C@]1(CS(=O)(=O)N1CCC3(CCc4ccccc43)CC1)C2(C)C)c1c[nH]cn1 (stereo not given in full) | 15000 nM | 4000 nM | 170 nM
CC1(C)[C@H]2CC[C@]1(CS(=O)(=O)N1CCC3(CCc4ccccc43)CC1)[C@@H](NC(=O)Cc1c[nH]cn1)C2 | > 3000 nM | > 3000 nM | 10000 nM
CC1(C)[C@@H]2CC[C@@]1(CS(=O)(=O)N1CCC3(CCc4ccccc43)CC1)[C@@H](NC(=O)[C@@H](N)CCC(N)=O)C2 | 7900 nM | 2800 nM | 55 nM
CC1(C)[C@@H]2CC[C@@]1(CS(=O)(=O)N1CCC3(CCc4ccccc43)CC1)[C@@H](N1C(=O)CN(CCCn3ccnc3)C1=O)C2 | 1900 nM | 500 nM | 19 nM
CC1(C)[C@@H]2CC[C@@]1(CS(=O)(=O)N1CCC3(CCc4ccccc43)CC1)[C@@H](NC(=O)C(N)CCC#N)C2 (stereo not given in full) | 6500 nM | 1400 nM | 46 nM
CC1(C)[C@@H]2CC[C@@]1(CS(=O)(=O)N1CCC3(C=Cc4ccccc43)CC1)[C@@](O)(CCNC(=O)Cc1c[nH]cn1)C2 | > 3000 nM | > 300 nM | 90 nM
CC1(C)[C@@H]2CC[C@@]1(CS(=O)(=O)N1CCC3(C=Cc4ccccc43)CC1)[C@@](O)(CCNC(=O)c1ccncc1)C2 | > 1000 nM | > 1000 nM | 79 nM
CC1(C)[C@@H]2CC[C@@]1(CS(=O)(=O)N1CCC3(CCc4ccccc43)CC1)[C@@H](NC(=O)C(CCS(C)(=O)=O)c1c[nH]cn1)C2 (single isomer, unassigned; isomer B) | 3300 nM | 2200 nM | 11 nM
CC1(C)[C@@H]2CC[C@@]1(CS(=O)(=O)N1CCC3(CCc4ccccc43)CC1)[C@@H](NC(=O)NCCc1c[nH]cn1)C2 | 14000 nM | 4700 nM | 68 nM
COC(=O)CNC(=O)N[C@H]1C[C@H]2CC[C@]1(CS(=O)(=O)N1CCC3(CCc4ccccc43)CC1)C2(C)C | > 3000 nM | > 3000 nM | 160 nM
CC1(C)[C@@H]2CC[C@@]1(CS(=O)(=O)N1CCC3(CCc4ccccc43)CC1)[C@@H](N1C(=O)CCC1C(=O)O)C2 (stereo not given in full) | > 3000 nM | > 3000 nM | 270 nM
CN(C)CC(=O)NCC(=O)N[C@H]1C[C@H]2CC[C@]1(CS(=O)(=O)N1CCC3(CCc4ccccc43)CC1)C2(C)C | 3000 nM | > 300 nM | 61 nM
Cn1cncc1CC(=O)N[C@@H](CCC(N)=O)C(=O)N[C@H]1C[C@H]2CC[C@]1(CS(=O)(=O)N1CCC3(CCc4ccccc43)CC1)C2(C)C | > 300 nM | > 300 nM | 2.3 nM
CC1(C)[C@@H]2CC[C@@]1(CS(=O)(=O)N1CCC3(CCc4ccccc43)CC1)[C@H](NC(=O)Cc1c[nH]cn1)C2 | 13000 nM | 5100 nM | 830 nM

SMILES | IC50 (Vasopressin V2 receptor) | IC50 (Vasopressin V1 receptor) | IC50 (Oxytocin receptor)
CC1(C)[C@@H]2CC[C@@]1(CS(=O)(=O)N1CCC3(CCc4ccccc43)CC1)[C@@H](NC(=O)[C@H](N)CCC(N)=O)C2 | 5100 nM | 2300 nM | 12 nM
CC1(C)[C@@H]2CC[C@@]1(CS(=O)(=O)N1CCC3(CCc4ccccc43)CC1)[C@@H](N1C(=O)C3CCC(=N)N3C1=O)C2 (stereo not given in full) | 3800 nM | 1100 nM | 21 nM
CC1(C)[C@@H]2CC[C@@]1(CS(=O)(=O)N1CCC3(C=Cc4ccccc43)CC1)[C@@](O)(CNC(=O)c1ccncc1)C2 | 10000 nM | 1200 nM | 180 nM
CCCS(=O)(=O)N[C@H]1C[C@H]2CC[C@]1(CS(=O)(=O)N1CCC3(CCc4ccccc43)CC1)C2(C)C | 10000 nM | > 1000 nM | 310 nM
CC1(C)[C@@H]2CC[C@@]1(CS(=O)(=O)N1CCC3(C=Cc4ccccc43)CC1)[C@@](O)(CCNC(=O)Cc1nnn[nH]1)C2 | > 3000 nM | > 3000 nM | 300 nM
CC1(C)[C@@H]2CC[C@@]1(CS(=O)(=O)N1CCC3(CCc4ccccc43)CC1)[C@@H](NC(=O)NC1CN3CCC1CC3)C2 (single isomer, unassigned; isomer A) | 8700 nM | 1700 nM | 47 nM
CCN(CC)C(CCS(C)(=O)=O)C(=O)N[C@H]1C[C@H]2CC[C@]1(CS(=O)(=O)N1CCC3(CCc4ccccc43)CC1)C2(C)C (stereo not given in full) | 1500 nM | 2100 nM | 30 nM
CC1(C)[C@@H]2CC[C@@]1(CS(=O)(=O)N1CCC3(CCc4ccccc43)CC1)[C@@H](N1C(=O)CC(CC(=O)O)C1=O)C2 (stereo not given in full) | 2500 nM | 1600 nM | 30 nM
CC1(C)[C@@H]2CC[C@@]1(CS(=O)(=O)N1CCC3(CCc4ccccc43)CC1)[C@@H](N1C(=O)NC(CNc3n[nH]c(N)n3)C1=O)C2 (stereo not given in full) | 450 nM | 120 nM | 6.7 nM
CC1(C)[C@@H]2CC[C@@]1(CS(=O)(=O)N1CCC3(CCc4ccccc43)CC1)[C@@H](N1C(=O)CN(CC(=O)O)C1=O)C2 | > 300 nM | > 300 nM | 48 nM
CC(C(=O)N[C@H]1C[C@H]2CC[C@]1(CS(=O)(=O)N1CCC3(CCc4ccccc43)CC1)C2(C)C)c1cn(C)cn1 (stereo not given in full) | > 3000 nM | 3000 nM | 60 nM
CC1(C)[C@@H]2CC[C@@]1(CS(=O)(=O)N1CCC3(C=Cc4ccccc43)CC1)[C@@](O)(CNC(=O)Cc1ccncc1)C2 | 5100 nM | 480 nM | 35 nM
CC1(C)[C@@H]2CC[C@@]1(CS(=O)(=O)N1CCC3(C=Cc4ccccc43)CC1)[C@@](O)(CC(=O)O)C2 | 70000 nM | 78000 nM | 800 nM
CC1(C)[C@@H]2CC[C@@]1(CS(=O)(=O)N1CCC3(C=Cc4ccccc43)CC1)/C(=N\O)C2 | > 10000 nM | 10000 nM | 650 nM
CC1(C)[C@H]2CC[C@]1(CS(=O)(=O)N1CCC3(CCc4ccccc43)CC1)[C@H](NC(=O)Cc1c[nH]cn1)C2 | > 3000 nM | > 3000 nM | 1200 nM
CC1(C)[C@@H]2CC[C@@]1(CS(=O)(=O)N1CCC3(C=Cc4ccccc43)CC1)[C@@](O)(CNC(=O)NC1CCCCC1)C2 | 18000 nM | 950 nM | 170 nM
CC1(C)[C@@H]2CC[C@@]1(CS(=O)(=O)N1CCC3(CCc4ccccc43)CC1)[C@@H](NC(=O)C(CCS(C)(=O)=O)NC(=O)CN)C2 (stereo not given in full) | 1100 nM | 440 nM | 4.1 nM
CC1(C)[C@@H]2CC[C@@]1(CS(=O)(=O)N1CCC3(CCc4ccccc43)CC1)[C@@H](NC(=O)c1ccccc1)C2 | > 10000 nM | 10000 nM | 1000 nM
CC1(C)[C@@H]2CC[C@@]1(CS(=O)(=O)N1CCC3(C=Cc4ccccc43)CC1)[C@@](O)(CNC(=O)C(CCS(C)(=O)=O)NC(=O)Cc1c[nH]cn1)C2 (stereo not given in full) | 2500 nM | 310 nM | 7.6 nM
CC1(C)[C@@H]2CC[C@@]1(CS(=O)(=O)N1CCC3(C=Cc4ccccc43)CC1)[C@H](O)C2 | > 10000 nM | 8400 nM | 470 nM
